Measurements as given in ChEMBL document CHEMBL1136759, “Synthesis and antiviral activity of novel erythrofuranosyl imidazo[1,2-a]pyridine C-nucleosides constructed via palladium coupling of iodoimidazo[1,2-a]pyridines and dihydrofuran” (J Med Chem, 2003).

Tests used:
[1] = Visual cytotoxicity was scored on HFF cells at time of HCMV plaque enumeration; >100 indicates IC50 greater than the noted (highest) concentration tested.; assay type: functional, cell-based; details: Homo sapiens
In short: (§1)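 Stationary HFF cells, not affected by virus, inspected microscopically for cytotoxicity at the time of plaque counting in the 7-day, 37 °C HCMV plaque assay. Drug was in growth medium. IC50 estimated from regression of % inhibition against log concentration.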

Human betaherpesvirus 5 [2] = test: Antiviral activity against HCMV using plaque reduction assay; >100 indicates IC50 greater than the noted(highest) concentration tested.; assay type: functional, organism-based
In short: (§2)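 HFF cells in 24-well dishes infected with about 100 pfu HCMV (Towne strain) per cm2 cell sheet. After adsorption, drug in growth medium added to duplicate wells at four to eight concentrations. Incubated 7 days at 37 °C, then fixed and stained with crystal violet, and plaques counted microscopically. IC50 from linear regression of % plaque reduction versus log concentration. Means of 2–5 experiments.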

KB [3] = test: Inhibition of KB cell growth was determined; >100 indicates IC50 greater than the noted(highest) concentration tested.; assay type: functional, cell-based; details: Homo sapiens
In short: (§3)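 KB cells seeded at 3000-5000 per well and incubated overnight. Compound added in quadruplicate at six to eight concentrations, then 48 h at 37 °C in CO2, covering about two population doublings. Cells fixed in 95% ethanol, stained with 0.1% crystal violet, dye eluted with acidified ethanol, read at 570 nm. IC50 by linear regression against log concentration.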

Human alphaherpesvirus 1 [4] = test: Antiviral activity against HSV-1 using ELISA assay; >100 indicates IC50 greater than the noted (highest) concentration tested.; assay type: functional, organism-based
In short: (§4)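 BSC-1 cells seeded at 10000 per well in MEM(E) with 10% calf serum and incubated overnight. Drug added in quadruplicate with HSV-1 (KOS) at 100 pfu/well, then 3 days at 37 °C. Detection used HRP-conjugated rabbit anti-HSV-1 antibody with TMB substrate, read at 450 and 570 nm. IC50 from regression of % absorbance reduction versus log concentration.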

Human betaherpesvirus 5 [5] = test: Antiviral activity against HCMV using plaque reduction assay; >100 indicates IC50 greater than the noted (highest) concentration tested.; assay type: functional, organism-based; in short: as §2
[6] = Visual cytotoxicity was scored on HFF cells at time of HCMV plaque enumeration; >100 indicates IC50 greater than the noted(highest) concentration tested.; assay type: functional, cell-based; details: Homo sapiens; in short: as §1
Human betaherpesvirus 5 [7] = test: Antiviral activity against HCMV using plaque reduction assay; assay type: functional, organism-based; in short: as §2
Human alphaherpesvirus 1 [8] = test: Antiviral activity against HSV-1 using ELISA assay; assay type: functional, organism-based; in short: as §4
KB [9] = test: Inhibition of KB cell growth was determined; assay type: functional, cell-based; details: Homo sapiens; in short: as §3
[10] = Visual cytotoxicity was scored on HFF cells at time of HCMV plaque enumeration; assay type: functional, cell-based; details: Homo sapiens; in short: as §1

IC50 (Human betaherpesvirus 5 [2]) [µM] | IC50 (KB [3]) [µM] | IC50 (Human alphaherpesvirus 1 [4]) [µM] | IC50 (Human betaherpesvirus 5 [7]) [µM] | Compound | IC50 [1] [µM] | also measured
> 100 | > 100 | > 100 | – | O[C@@H]1[C@H](O)CO[C@@H]1c1c(Cl)nc2ccc(Cl)cn12 | > 100 | –
> 100 | – | > 100 | – | O[C@@H]1[C@H](O)CO[C@@H]1c1c(Cl)nc2cc(Cl)c(Cl)cn12 | – | –
– | > 100 | > 100 | – | O[C@@H]1C(c2c(Cl)nc3cc(Cl)c(Cl)cn23)OC[C@@H]1O (some centres not stated) | > 100 | IC50 (Human betaherpesvirus 5 [5]): > 100 µM
> 100 | > 100 | > 100 | – | O[C@@H]1COC(c2c(Cl)nc3ccc(Cl)cn23)[C@@H]1O (single isomer, unassigned) | – | IC50 [6]: > 100 µM
– | > 100 | – | 8 | O[C@@H]1[C@H](O)CO[C@@H]1c1c(Cl)nc2cc(Cl)c(Cl)cn12 (stereo in doubt; 15a) | > 100 | IC50 (Human alphaherpesvirus 1 [8]): 24 µM
– | – | – | 2.9 | O[C@@H]1[C@H](O)CO[C@@H]1c1c(Cl)nc2cc(Cl)c(Cl)cn12 (stereo in doubt; 20) | – | IC50 (Human alphaherpesvirus 1 [8]; Human alphaherpesvirus 1): 14 µM; IC50 (KB [9]): 68 µM; IC50 [10]: 100 µM
